In ChEMBL document CHEMBL3526053, “Species-dependent uptake of glycylsarcosine but not oseltamivir in Pichia pastoris expressing the rat, mouse, and human intestinal peptide transporter PEPT1” (Drug Metab Dispos, 2012):

Columns and labels:
Format in all cases: ADME
[1] = target: T1, Solute carrier family 15 member 1 (Mus musculus, UniProt Q9JIP7); assay: Drug uptake in Pichia pastoris GS115 expressing mouse recombinant PEPT1 at 5 uM after 30s by dual-channel liquid scintillation counting analysis in presence of cephradine relative to control; details: 0.5 min
T1 sequence (Q9JIP7 whole entry): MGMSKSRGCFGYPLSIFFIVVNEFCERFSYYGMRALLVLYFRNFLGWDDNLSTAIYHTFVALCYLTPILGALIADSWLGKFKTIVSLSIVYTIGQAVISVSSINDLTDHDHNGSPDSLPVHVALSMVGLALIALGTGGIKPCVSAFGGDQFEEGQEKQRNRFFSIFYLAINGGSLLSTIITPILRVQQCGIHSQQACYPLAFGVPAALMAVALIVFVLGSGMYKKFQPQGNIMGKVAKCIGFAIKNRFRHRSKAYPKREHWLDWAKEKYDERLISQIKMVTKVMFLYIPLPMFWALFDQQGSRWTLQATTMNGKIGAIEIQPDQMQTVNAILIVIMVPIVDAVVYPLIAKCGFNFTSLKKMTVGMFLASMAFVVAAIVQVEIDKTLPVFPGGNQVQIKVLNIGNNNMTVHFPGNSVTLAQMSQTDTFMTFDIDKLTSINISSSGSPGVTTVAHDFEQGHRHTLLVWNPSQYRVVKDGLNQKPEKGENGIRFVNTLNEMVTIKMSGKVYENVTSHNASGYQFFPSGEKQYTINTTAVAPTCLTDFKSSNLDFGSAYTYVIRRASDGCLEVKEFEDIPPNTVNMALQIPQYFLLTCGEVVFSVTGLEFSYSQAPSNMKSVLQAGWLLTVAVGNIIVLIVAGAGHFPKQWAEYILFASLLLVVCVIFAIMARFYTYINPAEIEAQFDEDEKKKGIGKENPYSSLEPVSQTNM
Procedure, shortened: (§1)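 [3H]GlySar 5.0 µM final, 30-s uptake at 24°C in 100 mM potassium phosphate pH 6.5, with or without a potential inhibitor at 10 mM. Cells are methanol-induced transformants. Values are vector-subtracted and expressed as percent of buffer control. Mean ± SE (n=3). ANOVA with Dunnett's test.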

[2] = target: T2, Solute carrier family 15 member 1 (Homo sapiens, UniProt P46059); assay: Drug uptake in Pichia pastoris GS115 expressing human recombinant PEPT1 at 5 uM after 30s by dual-channel liquid scintillation counting analysis in presence of cefazolin relative to control; details: 0.5 min; procedure, shortened: as §1
T2 sequence (P46059 whole entry): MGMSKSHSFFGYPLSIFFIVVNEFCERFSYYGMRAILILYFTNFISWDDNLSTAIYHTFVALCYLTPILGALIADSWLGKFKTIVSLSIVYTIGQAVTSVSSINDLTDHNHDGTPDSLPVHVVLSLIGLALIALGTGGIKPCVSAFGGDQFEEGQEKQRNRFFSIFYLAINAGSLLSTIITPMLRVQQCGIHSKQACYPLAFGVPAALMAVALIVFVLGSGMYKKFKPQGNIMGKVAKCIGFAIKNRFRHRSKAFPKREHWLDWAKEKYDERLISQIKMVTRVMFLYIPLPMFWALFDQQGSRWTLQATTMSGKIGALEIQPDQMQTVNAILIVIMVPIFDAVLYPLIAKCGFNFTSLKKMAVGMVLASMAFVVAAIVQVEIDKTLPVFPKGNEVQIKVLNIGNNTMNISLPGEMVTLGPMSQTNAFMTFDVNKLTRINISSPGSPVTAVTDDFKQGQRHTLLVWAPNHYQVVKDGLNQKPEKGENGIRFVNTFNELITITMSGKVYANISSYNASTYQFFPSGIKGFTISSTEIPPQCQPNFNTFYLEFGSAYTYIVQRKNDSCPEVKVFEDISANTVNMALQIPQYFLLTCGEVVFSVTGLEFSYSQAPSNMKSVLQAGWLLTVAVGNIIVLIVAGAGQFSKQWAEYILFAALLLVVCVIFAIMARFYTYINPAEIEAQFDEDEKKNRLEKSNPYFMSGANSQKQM

[3] = target: T3, Solute carrier family 15 member 1 (Rattus norvegicus, UniProt P51574); assay: Drug uptake in Pichia pastoris GS115 expressing rat recombinant PEPT1 at 5 uM after 30s by dual-channel liquid scintillation counting analysis in presence of valacyclovir relative to control; details: 0.5 min
T3 sequence (P51574 whole entry): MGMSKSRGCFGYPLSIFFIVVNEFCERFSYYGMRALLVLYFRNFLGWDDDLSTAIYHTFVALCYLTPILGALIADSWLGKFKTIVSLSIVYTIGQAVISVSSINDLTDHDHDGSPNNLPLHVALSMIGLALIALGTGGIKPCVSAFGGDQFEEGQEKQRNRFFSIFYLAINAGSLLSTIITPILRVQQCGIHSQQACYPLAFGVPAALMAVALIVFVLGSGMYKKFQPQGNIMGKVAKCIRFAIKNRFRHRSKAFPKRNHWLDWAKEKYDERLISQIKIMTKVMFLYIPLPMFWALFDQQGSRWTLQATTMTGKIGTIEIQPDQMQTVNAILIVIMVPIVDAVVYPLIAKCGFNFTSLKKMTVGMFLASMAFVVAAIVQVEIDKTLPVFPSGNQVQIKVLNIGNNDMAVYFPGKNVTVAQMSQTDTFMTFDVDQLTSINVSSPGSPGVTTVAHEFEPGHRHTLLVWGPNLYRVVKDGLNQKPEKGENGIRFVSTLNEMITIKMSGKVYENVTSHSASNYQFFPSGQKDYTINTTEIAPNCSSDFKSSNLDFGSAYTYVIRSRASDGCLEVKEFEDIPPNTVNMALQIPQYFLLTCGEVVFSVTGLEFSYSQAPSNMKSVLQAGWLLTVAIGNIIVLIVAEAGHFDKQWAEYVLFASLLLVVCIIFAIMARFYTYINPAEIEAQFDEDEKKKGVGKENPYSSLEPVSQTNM
Procedure, shortened: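 Rat PEPT1 (pPIC3.5K-rPept1) in GS115 His+Mut+ transformant, methanol-induced 20-24 hr in BMMY at 30°C, washed into 100 mM potassium phosphate pH 6.5. [3H]GlySar final 5.0 µM with inhibitor at 10 mM, 30 sec at 24°C. Counts taken by liquid scintillation after 24 hr standing. Values are vector-subtracted and given as % of buffer control. Mean ± SE, n=3.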

[4] = target: T1, Solute carrier family 15 member 1; assay: Activity at mouse recombinant PEPT1 expressed in Pichia pastoris GS115 assessed as non-saturable rate constant after 30s by dual-channel liquid scintillation counting analysis
Procedure, shortened: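 [3H]GlySar concentration series 0.005-10 mM, 30-s uptake at 24°C in 100 mM potassium phosphate pH 6.5. Cells come from His+Mut+ GS115 transformants induced 20-24 h in methanol medium. Uptake is normalised to OD600. Data are fitted to Michaelis-Menten plus a first-order nonsaturable term (Kd), weighting unity. Parameters are mean ± SE (n=9).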

[3H]C(C(=O)O)N(C)C(=O)CN (centres undefined)
Drug uptake [1]: 9.8% | Drug uptake [2]: 81.1% | Drug uptake [3]: 5.5% | Kd [4]: 2.21 uL/OD/min
